Measurements as given in ChEMBL document CHEMBL1131173, “Alkoxypsoralens, novel nonpeptide blockers of Shaker-type K+ channels: synthesis and photoreactivity” (J Med Chem, 1998).

How the values were obtained:
Nucleic Acid [1] = experiment: Photobinding to Poly(dA-dT)-Poly(dA-dT)-DNA in dark, determined by the shift of thermal transition temperature; format: nucleic-acid assay
Outline: (§1)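 Poly(dA-dT)-poly(dA-dT) at 10 µM in 0.1 M MOPS, pH 7.0, with compound at a 1:1 compound:DNA ratio. Samples were kept 30 min in the dark or irradiated 30 min at 365 nm (4.5 mW/cm2, 8.1 J/cm2). Melting profiles gave ΔTm = Tm(DNA+drug) − Tm(DNA), as the mean of three determinations.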

[2] = (§2) Compound was tested for in vitro phototoxicity against nauplii of Artemia salina in daylight
Outline: (§3)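 Artemia salina nauplii were hatched for 48 h, and ten per vial were placed in 3 mL seawater containing compound from 100 nM upward in methanol. Incubation was at 25 °C either under daylight or under added UV-A (1.3 mW/cm2, incident dose 112 J/cm2). Dead nauplii were counted at 24 h to give LC50. Run in triplicate.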

[3] = (§4) Compound was tested for in vitro phototoxicity against nauplii of Artemia salina after UV-irradiation; outline: as §3
[4] = compound was tested for production of singlet oxygen, measured as decrease in absorbance of N,N-dimethyl-p-nitrosoaniline (RNO) at 440 nm after 5 hr of UV-A irradiation; format: ADME; settings: 10 µM
Outline: (§5)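 Singlet oxygen generation by compound at 10 µM in O2-saturated solution, read as RNO bleaching. Absorbance decrease was measured at 440 nm after 5 h of UV-A irradiation (4.5 mW/cm2, incident dose 81 J/cm2).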

Nucleic Acid [5] = experiment: Photobinding to Poly(dA-dT)-Poly(dA-dT)-DNA after UV-A irradiation; format: nucleic-acid assay; outline: as §1
[6] = target: T1, Potassium voltage-gated channel subfamily A member 1 (Homo sapiens, UniProt Q09470); experiment: K+ channel blocking activity as blockade at 25 uM in Xenopus laevis Ranvier nodes; format: functional
Outline: (§6)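 On the Ranvier node, compound was tested at 25 µM. Steady-state K+ current block (BK) was normalized to currents in normal bathing medium. Peak Na+ current block was measured at 70 mV pulse amplitude and normalized the same way. Selectivity S = BK/BNa.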

[7] = target: T1, Potassium voltage-gated channel subfamily A member 1; experiment: Selectivity of K+ current blockade given by Bk/BNa in Xenopus laevis; format: functional; outline: as §6
Artemia salina [8] = experiment: Photoinduced dose modification against nauplii of Artemia salina; format: functional
Outline: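 Artemia salina nauplii were collected 48 h after hatching, ten per vial in 3 mL seawater, with compound from 100 nM upward; methanol was the vehicle. Vials were incubated at 25 °C under daylight or with added UV-A (1.3 mW/cm2, incident dose 112 J/cm2). Dead nauplii were counted at 24 h to give LC50. Assays were run in triplicate.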

[9] = Compound was tested for production of singlet oxygen, measured as decrease in absorbance of N,N-dimethyl-p-nitrosoaniline (RNO) at 440 nm after 5 hr of UV-A irradiation; format: ADME; settings: 10 µM; outline: as §5
Artemia salina [10] = experiment: as §2; format: functional; settings: light or radiation study; outline: as §3
Artemia salina [11] = experiment: as §4; format: functional; settings: light or radiation study; outline: as §3
[12] = target: Potassium voltage-gated channel subfamily A member 2 (Homo sapiens, UniProt P16389); experiment: Blockade of peak K+ currents against Kv1.2 gene; format: functional
Outline: (§7)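 Channels expressed in mammalian cells and recorded by whole-cell patch clamp. Each compound was applied at several concentrations, and the apparent dissociation constant Kd was calculated for block of peak K+ current.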

[13] = target: T2, Voltage-gated potassium channel KCNC1 (Homo sapiens, UniProt P48547); experiment: Blockade of peak K+ currents against Kv3.1 gene; format: functional; outline: as §7
T2 sequence (P48547 whole entry): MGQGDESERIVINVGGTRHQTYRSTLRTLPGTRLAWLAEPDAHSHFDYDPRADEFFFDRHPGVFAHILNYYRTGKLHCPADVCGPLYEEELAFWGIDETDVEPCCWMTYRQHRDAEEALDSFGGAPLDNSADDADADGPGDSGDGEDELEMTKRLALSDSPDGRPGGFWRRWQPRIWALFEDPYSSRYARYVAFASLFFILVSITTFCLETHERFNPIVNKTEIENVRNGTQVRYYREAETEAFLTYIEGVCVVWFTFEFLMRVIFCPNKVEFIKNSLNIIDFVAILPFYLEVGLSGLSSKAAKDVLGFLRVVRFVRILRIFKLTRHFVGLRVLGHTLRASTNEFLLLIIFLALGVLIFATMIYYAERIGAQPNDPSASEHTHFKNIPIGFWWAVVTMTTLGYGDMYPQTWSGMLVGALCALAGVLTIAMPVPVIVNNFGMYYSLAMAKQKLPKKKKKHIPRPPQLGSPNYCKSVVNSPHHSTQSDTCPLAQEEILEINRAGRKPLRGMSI

[14] = Compound was tested for production of single oxygen, measured as decrease in absorbance of N,N-dimethyl-p-nitrosoaniline (RNO) at 440 nm after 5 hr of UV-A irradiation; format: ADME; settings: 10 µM
Outline: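 Singlet oxygen from compound at 10 µM was measured in O2-saturated solution by bleaching of N,N-dimethyl-p-nitrosoaniline. The read-out was the fall in absorbance at 440 nm after 5 h of UV-A (4.5 mW/cm2, incident dose 81 J/cm2).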

[15] = target: Potassium voltage-gated channel subfamily A member 5 (Homo sapiens, UniProt P22460); experiment: Blockade of peak K+ currents against Kv1.5 gene; format: functional
Outline: (§8)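 Whole-cell patch-clamp recording of cloned channels expressed in mammalian cells. Each compound was tested at several concentrations, and an apparent Kd for block of peak K+ current was calculated.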

[16] = target: Potassium voltage-gated channel subfamily A member 6 (Homo sapiens, UniProt P17658); experiment: Blockade of peak K+ currents against Kv1.6 gene; format: functional; outline: as §8
[17] = target: Potassium voltage-gated channel subfamily A member 3 (Mus musculus, UniProt P16390); experiment: Blockade of peak Kv1.3 potassium currents; format: functional; outline: as §7
[18] = target: T1, Potassium voltage-gated channel subfamily A member 1; experiment: Blockade of peak K+ currents against Kv1.1 gene; format: functional; outline: as §7

Chain of Potassium voltage-gated channel subfamily A member 2 (P16389 whole entry): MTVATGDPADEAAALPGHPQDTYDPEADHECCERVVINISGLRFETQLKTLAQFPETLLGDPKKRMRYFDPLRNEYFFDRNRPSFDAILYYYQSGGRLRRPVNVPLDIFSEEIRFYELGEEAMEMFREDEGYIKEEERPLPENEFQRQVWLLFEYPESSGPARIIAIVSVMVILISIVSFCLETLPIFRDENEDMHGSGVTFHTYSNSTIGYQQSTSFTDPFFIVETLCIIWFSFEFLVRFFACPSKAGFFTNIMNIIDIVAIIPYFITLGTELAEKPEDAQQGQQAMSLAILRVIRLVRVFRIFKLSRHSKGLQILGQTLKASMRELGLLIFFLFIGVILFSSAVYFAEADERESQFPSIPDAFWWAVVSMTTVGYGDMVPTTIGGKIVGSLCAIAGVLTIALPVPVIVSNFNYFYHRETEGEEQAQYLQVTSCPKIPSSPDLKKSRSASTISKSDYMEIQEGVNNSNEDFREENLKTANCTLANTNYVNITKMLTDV
Chain of Potassium voltage-gated channel subfamily A member 3 (P16390 whole entry): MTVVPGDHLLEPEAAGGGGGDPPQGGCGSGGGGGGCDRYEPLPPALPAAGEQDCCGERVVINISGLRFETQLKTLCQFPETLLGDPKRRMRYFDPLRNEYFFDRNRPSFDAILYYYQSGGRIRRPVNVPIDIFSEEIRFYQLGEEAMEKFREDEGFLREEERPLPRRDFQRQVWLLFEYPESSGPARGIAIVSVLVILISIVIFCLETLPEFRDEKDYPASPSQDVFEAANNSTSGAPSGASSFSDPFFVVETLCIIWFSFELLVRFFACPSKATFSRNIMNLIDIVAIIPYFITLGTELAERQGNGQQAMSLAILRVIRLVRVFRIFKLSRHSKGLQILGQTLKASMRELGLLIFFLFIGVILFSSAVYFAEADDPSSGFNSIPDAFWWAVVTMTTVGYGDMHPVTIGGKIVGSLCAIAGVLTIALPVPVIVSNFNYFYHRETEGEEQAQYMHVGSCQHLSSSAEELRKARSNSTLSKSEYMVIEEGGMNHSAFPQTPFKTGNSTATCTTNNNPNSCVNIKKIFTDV
T1 sequence (Q09470 whole entry): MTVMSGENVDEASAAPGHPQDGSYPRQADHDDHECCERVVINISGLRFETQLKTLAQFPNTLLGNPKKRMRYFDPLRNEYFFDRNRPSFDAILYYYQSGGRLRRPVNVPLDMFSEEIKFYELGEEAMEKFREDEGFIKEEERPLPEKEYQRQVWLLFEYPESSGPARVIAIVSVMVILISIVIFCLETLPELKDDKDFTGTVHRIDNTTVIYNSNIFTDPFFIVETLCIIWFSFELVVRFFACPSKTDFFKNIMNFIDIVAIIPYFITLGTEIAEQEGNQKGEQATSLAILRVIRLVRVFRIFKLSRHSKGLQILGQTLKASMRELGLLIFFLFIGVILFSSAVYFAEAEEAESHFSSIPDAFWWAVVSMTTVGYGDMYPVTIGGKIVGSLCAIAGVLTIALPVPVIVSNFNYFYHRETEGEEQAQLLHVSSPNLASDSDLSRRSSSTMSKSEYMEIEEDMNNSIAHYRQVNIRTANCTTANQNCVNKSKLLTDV
Chain of Potassium voltage-gated channel subfamily A member 6 (P17658 whole entry): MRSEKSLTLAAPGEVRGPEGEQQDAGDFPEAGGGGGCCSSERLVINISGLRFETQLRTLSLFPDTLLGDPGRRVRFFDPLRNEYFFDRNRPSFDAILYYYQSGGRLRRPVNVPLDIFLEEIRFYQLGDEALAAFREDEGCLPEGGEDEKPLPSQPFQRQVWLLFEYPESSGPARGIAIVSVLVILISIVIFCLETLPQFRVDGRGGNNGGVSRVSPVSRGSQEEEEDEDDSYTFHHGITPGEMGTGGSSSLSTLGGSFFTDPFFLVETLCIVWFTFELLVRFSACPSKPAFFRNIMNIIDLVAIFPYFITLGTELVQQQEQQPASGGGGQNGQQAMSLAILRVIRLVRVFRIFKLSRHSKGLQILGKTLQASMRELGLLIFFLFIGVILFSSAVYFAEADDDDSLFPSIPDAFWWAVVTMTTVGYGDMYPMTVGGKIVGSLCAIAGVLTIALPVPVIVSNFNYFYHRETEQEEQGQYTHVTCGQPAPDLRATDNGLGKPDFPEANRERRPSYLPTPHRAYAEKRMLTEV
Chain of Potassium voltage-gated channel subfamily A member 5 (P22460 whole entry): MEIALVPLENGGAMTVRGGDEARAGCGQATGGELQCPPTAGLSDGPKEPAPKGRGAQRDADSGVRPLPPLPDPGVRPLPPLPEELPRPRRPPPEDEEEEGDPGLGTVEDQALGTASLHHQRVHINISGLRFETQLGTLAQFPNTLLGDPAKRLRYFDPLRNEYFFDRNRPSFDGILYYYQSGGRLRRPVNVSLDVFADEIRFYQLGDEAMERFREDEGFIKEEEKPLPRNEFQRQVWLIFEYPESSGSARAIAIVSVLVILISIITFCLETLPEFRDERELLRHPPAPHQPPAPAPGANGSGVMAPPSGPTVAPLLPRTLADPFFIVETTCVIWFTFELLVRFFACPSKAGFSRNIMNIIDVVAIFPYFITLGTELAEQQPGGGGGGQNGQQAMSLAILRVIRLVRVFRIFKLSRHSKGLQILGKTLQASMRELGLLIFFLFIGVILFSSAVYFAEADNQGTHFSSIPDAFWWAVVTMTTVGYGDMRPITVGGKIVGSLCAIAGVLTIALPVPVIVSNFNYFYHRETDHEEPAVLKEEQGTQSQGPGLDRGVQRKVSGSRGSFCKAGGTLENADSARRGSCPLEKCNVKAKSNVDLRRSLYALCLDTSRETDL

| SMILES | ΔTm (Nucleic Acid [1]) [°C] | LC50 [2] [µM] | LC50 [3] [µM] | ΔTm (Nucleic Acid [5]) [°C] | BK [6] [%] | Selectivity [7] | Dose modification (Artemia salina [8]) | further results |
| --- | --- | --- | --- | --- | --- | --- | --- | --- |
| COc1c2ccoc2c(OC)c2oc(=O)ccc12 [ISOPIMPINELLIN] | 0.5 | > 100 | > 100 | 1 |  |  |  | O2 production [4]: -5% |
| COCc1cc(=O)oc2cc3occ(-c4ccccc4)c3cc12 |  |  |  |  | 27 | 2 |  |  |
| COCc1c(C)oc2c(C)c3oc(=O)cc(C)c3cc12 | 0.5 | > 100 | 20 | > 20 | 31 | 11 | >5 | O2 production [4]: 50% |
| CC1COc2cc3oc(=O)ccc3cc21 (centres undefined) | 0.5 | > 100 | 25 | 0.5 | 23 | 3 | >4 | O2 production [9]: 100% |
| COc1c2occc2c(COC(C)C)c2ccc(=O)oc12 |  |  |  |  | 10 | 3 |  |  |
| CCOc1cc(OCC)c2c(COC)cc(=O)oc2c1 |  |  |  |  | 35 | 1.8 |  |  |
| CCOc1cc(OCC)c2ccc(=O)oc2c1 |  |  |  |  | 40 | 0.7 |  |  |
| CCOCc1c(C)oc2c(C)c3oc(=O)cc(C)c3cc12 | 1 |  |  | > 20 | 55 | 6 |  | O2 production [4]: 50% |
| Cc1coc2cc3oc(=O)cc(C)c3cc12 |  |  |  |  | 25 | 8 | >150 | LC50 (Artemia salina [10]): > 100 µM; LC50 (Artemia salina [11]): 0.7 µM |
| COCc1c2ccoc2c(OC)c2oc(=O)ccc12 |  |  |  |  | 14 | 3 |  | LC50 (Artemia salina [10]): > 100 µM; LC50 (Artemia salina [11]): > 100 µM |
| Cc1cc(=O)oc2cc3c(cc12)C(C)CO3 (centres undefined) |  |  |  |  | 45 | 22 | >4 | LC50 (Artemia salina [10]): > 100 µM; LC50 (Artemia salina [11]): 25 µM |
| COc1c2ccoc2cc2oc(=O)ccc12 [BERGAPTEN] | 0.5 | > 100 | 2.5 | 13 | 52 | 14 | >40 | Kd [12]: 41 µM; Kd [13]: 111 µM; O2 production [14]: 5%; Kd [15]: 177 µM; Kd [16]: 187 µM; Kd [17]: 101 µM; Kd [18]: > 200 µM |
| COc1c2c(cc3ccc(=O)oc13)CCO2 |  |  |  |  | 4 | 5 |  |  |
| COCc1cc(=O)oc2cc3occ(C)c3cc12 | 0.5 | > 100 | 2.5 | > 20 | 52 | 17 | >40 | O2 production [9]: 43%; Kd [12]: 18 µM; Kd [13]: 213 µM; Kd [17]: 90 µM; Kd [18]: 56 µM |
| CCOCc1c2ccoc2c(OC)c2oc(=O)ccc12 | 2 |  |  | 1.5 | 16 | 2 |  | O2 production [4]: 7% |
| Cc1coc2cc3oc(=O)ccc3cc12 | 1 | > 100 | 0.5 | 9 | 63 | 15 | >200 | O2 production [9]: 71% |
| C=CCOCc1c2ccoc2c(OC)c2oc(=O)ccc12 |  |  |  |  | 24 | 6 |  |  |
| COc1c2occc2cc2ccc(=O)oc12 [METHOXSALEN] | 1 | > 100 | 2.2 | 10 | 5 | 4 | >40 | O2 production [9]: 9% |
| CCOc1c2ccoc2c(OCC)c2oc(=O)ccc12 | 0.5 | > 100 | > 100 | 0.5 | 75 | 14 |  | O2 production [9]: -4%; Kd [12]: 23 µM; Kd [13]: 178 µM; Kd [17]: 28 µM; Kd [18]: 167 µM |
| O=c1ccc2cc3c(-c4ccccc4)coc3cc2o1 |  |  |  |  | 68 | 1.4 |  |  |
| CC[N+](CC)(CC)Cc1c2ccoc2c(OC)c2oc(=O)ccc12 |  |  |  |  | 20 | 7 |  |  |
| Cc1coc2cc3oc(=O)cc(CO)c3cc12 |  |  |  |  | 11 | 4 |  |  |
| CC[N+](CC)(CC)Cc1c(C)oc2c(C)c3oc(=O)cc(C)c3cc12.[Cl-] | 7 |  |  | 16 | 27 | 5 |  | O2 production [4]: 66% |
| COCc1c2occc2c(OC)c2ccc(=O)oc12 | 1 | > 100 | > 100 | 1 | 35 | 26 |  | Kd [17]: 28 µM; O2 production [4]: 4% |
